# According to ChEMBL document CHEMBL5678815 (Clin Cancer Res, 2017):
# Activity calls are given as the source filed them. No cut-off for these calls is given here.
# Tests used:
# [1] = target: Myosin light chain kinase (Homo sapiens) (UniProt Q32MK0); assay: Inhibition of human MLCK assessed as remaining activity at 1 uM by ATP-competition binding assay relative to control
# In short: (§1)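 Single-point profiling at 1μM in an ATP-site-dependent competition binding assay across a panel of 395 human kinases, including mutant forms. The read-out is kinase binding signal in the presence of test agent, expressed as inhibition relative to the control signal. This screen assessed noncovalent binding interactions.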
# [2] = target: Ephrin type-A receptor 8 (Homo sapiens) (UniProt P29322); assay: Inhibition of human EPHA8 assessed as remaining activity at 1 uM by ATP-competition binding assay relative to control; in short: as §1
# [3] = target: Mitogen-activated protein kinase kinase kinase 20 (Homo sapiens) (UniProt Q9NYL2); assay: Inhibition of human ZAK assessed as remaining activity at 1 uM by ATP-competition binding assay relative to control
# In short: (§2)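 Single-concentration (1 μM) screen in an ATP-site-dependent competition binding assay (KINOMEscan, outsourced) covering 395 human kinases, mutants included. Non-covalent binding was read as the remaining signal relative to the control signal.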
# [4] = target: Receptor-interacting serine/threonine-protein kinase 2 (Homo sapiens) (UniProt O43353); assay: Inhibition of human RIPK2 assessed as remaining activity at 1 uM by ATP-competition binding assay relative to control; in short: as §2
# [5] = target: Tyrosine-protein kinase Mer (Homo sapiens) (UniProt Q12866); assay: Inhibition of human MERTK assessed as remaining activity at 1 uM by ATP-competition binding assay relative to control; in short: as §1
# [6] = target: Serine/threonine-protein kinase PAK 4 (Homo sapiens) (UniProt O96013); assay: Inhibition of human PAK4 assessed as remaining activity at 1 uM by ATP-competition binding assay relative to control; in short: as §1
# [7] = target: Atypical kinase COQ8B, mitochondrial (Homo sapiens) (UniProt Q96D53); assay: Inhibition of human ADCK4 assessed as remaining activity at 1 uM by ATP-competition binding assay relative to control
# In short: (§3)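 KINOMEscan ATP-site-dependent competition binding panel of 395 human kinases, with compound tested at 1 μM. Binding is reported as remaining signal relative to control.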
# [8] = target: Serine/threonine-protein kinase RIO2 (Homo sapiens) (UniProt Q9BVS4); assay: Inhibition of human RIOK2 assessed as remaining activity at 1 uM by ATP-competition binding assay relative to control; in short: as §2
# [9] = Antileukemic activity against human CLL mononuclear cells xenografted NSG mouse assessed as change in blood cells at 0.16 mg/ml preadministered with compound via drinking water and measured after 3 weeks by flow cytometry analysis relative to control; format: functional, CLL mononuclear cell
# In short: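 Primary CLL patient mononuclear cells (1 × 10^8 per mouse) engrafted into NSG mice on day 0 after busulfan priming on day −1. Vehicle or drug was given in drinking water from day −1. Mice were killed 3 weeks after engraftment; spleens homogenized, filtered and RBC-lysed; whole blood collected. Six patients, 2–5 mice per patient; paired t-test per patient.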
# Splenocyte = assay: In vivo inhibition of BCR signaling in female […] mouse assessed as change in CD86 expression at 25 mg/kg, po administered and measured after stimulation with anti-IgM for 18 h by flow cytometry analysis; format: functional, organism-based
# In short: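 Female C57BL/6 mice (5/group) received vehicle or 25 mg/kg drug by oral gavage at time zero, with spleens taken at time points from 3 to 24 h. Splenocytes were stimulated ex vivo with goat anti-mouse IgM at 10μg/mL for 18 h at 37°C in 5% CO2, then Fc-blocked and stained for CD19 plus CD69, CD86 or phospho-S6(S235/236), with 7-AAD to exclude dead cells. Read-out was flow cytometry on >5,000 gated CD19+ cells, compared with vehicle.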
# [10] = target: Mitogen-activated protein kinase 13 (Homo sapiens) (UniProt O15264); assay: Inhibition of human P38delta assessed as remaining activity at 1 uM by ATP-competition binding assay relative to control; in short: as §1
# [11] = target: Tyrosine-protein kinase receptor Tie-1 (Homo sapiens) (UniProt P35590); assay: Inhibition of human TIE1 assessed as remaining activity at 1 uM by ATP-competition binding assay relative to control; in short: as §2
# [12] = target: Dual specificity protein kinase TTK (Homo sapiens) (UniProt P33981); assay: Inhibition of human TTK assessed as remaining activity at 1 uM by ATP-competition binding assay relative to control; in short: as §2
# [13] = target: Serine/threonine-protein kinase pim-1 (Homo sapiens) (UniProt P11309); assay: Inhibition of human PIM1 assessed as remaining activity at 1 uM by ATP-competition binding assay relative to control; in short: as §1
# [14] = target: Serine/threonine-protein kinase PAK 3 (Homo sapiens) (UniProt O75914); assay: Inhibition of human PAK3 assessed as remaining activity at 1 uM by ATP-competition binding assay relative to control; in short: as §1
# [15] = target: Casein kinase I isoform gamma-1 (Homo sapiens) (UniProt Q9HCP0); assay: Inhibition of human CSNK1G1 assessed as remaining activity at 1 uM by ATP-competition binding assay relative to control; in short: as §3
# [16] = target: cAMP-dependent protein kinase catalytic subunit alpha (Homo sapiens) (UniProt P17612); assay: Inhibition of human PKAC-alpha assessed as remaining activity at 1 uM by ATP-competition binding assay relative to control; in short: as §2
# [17] = target: Serine/threonine-protein kinase MARK2 (Homo sapiens) (UniProt Q7KZI7); assay: Inhibition of human MARK2 assessed as remaining activity at 1 uM by ATP-competition binding assay relative to control; in short: as §1
# [18] = target: Tyrosine-protein kinase Fes/Fps (Homo sapiens) (UniProt P07332); assay: Inhibition of human FES assessed as remaining activity at 1 uM by ATP-competition binding assay relative to control; in short: as §1
# [19] = target: Uncharacterized serine/threonine-protein kinase SBK3 (Homo sapiens) (UniProt P0C264); assay: Inhibition of human SgK110 assessed as remaining activity at 1 uM by ATP-competition binding assay relative to control; in short: as §2
# [20] = target: Serine/threonine-protein kinase 26 (Homo sapiens) (UniProt Q9P289); assay: Inhibition of human MST4 assessed as remaining activity at 1 uM by ATP-competition binding assay relative to control; in short: as §1
# [21] = target: Mitogen-activated protein kinase kinase kinase 19 (Homo sapiens) (UniProt Q56UN5); assay: Inhibition of human YSK4 assessed as remaining activity at 1 uM by ATP-competition binding assay relative to control; in short: as §2
# [22] = target: Activated CDC42 kinase 1 (Homo sapiens) (UniProt Q07912); assay: Inhibition of human TNK2 assessed as remaining activity at 1 uM by ATP-competition binding assay relative to control; in short: as §2
# [23] = target: Leukocyte tyrosine kinase receptor (Homo sapiens) (UniProt P29376); assay: Inhibition of human LTK assessed as remaining activity at 1 uM by ATP-competition binding assay relative to control; in short: as §1
# [24] = target: Tyrosine-protein kinase BTK (Homo sapiens) (UniProt Q06187); conditions: dose < 100.0 nM
# [25] = target: Serine/threonine-protein kinase PRP4 homolog (Homo sapiens) (UniProt Q13523); assay: Inhibition of human PRP4 assessed as remaining activity at 1 uM by ATP-competition binding assay relative to control; in short: as §2
smiles,measurement,setting,value
CC#CC(=O)N1CCC[C@H]1c1nc(-c2ccc(C(=O)Nc3ccccn3)cc2)c2c(N)nccn12 [ACALABRUTINIB],Activity,[1],99%
same,Activity,[2],91%
same,Activity,[3],84%
same,Activity,[4],60%
same,Activity,[5],77%
same,Activity,[6],88%
same,Activity,[7],88%
same,Activity,[8],80%
same,Activity,[9],76%
same,Activity,Splenocyte,Active
same,Activity,[10],57%
same,Activity,[11],89%
same,Activity,[12],91%
same,Activity,[13],84%
same,Activity,[14],73%
same,Activity,[15],78%
same,Activity,[16],77%
same,Activity,[17],59%
same,Activity,[18],100%
same,Activity,[19],90%
same,Activity,[20],91%
same,Activity,[21],90%
same,Activity,[22],93%
same,Activity,[23],86%
same,inhibition,[24],Active
same,Activity,[25],86%
